# In the library only some 3.4% were active in any assay of this set; here they are far more common.
# E-sel inducer: induces E-selectin expression in human endothelial cells. P16581. HUVEC E-selectin immunofluorescence imaging; normalized: neutral wells 0, TNF-alpha wells 100. activation, % at 7.58 µM. 260,000 compounds, 0.37% hits. AID 686992;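 active means mean E-selectin-positive cell signal at least 10% of the positive control, reached in at least 60% of replicates, without over 20% cell loss; inconclusive means no rule given, readout overlaps actives, possibly toxicity-flagged; inactive means the rest, including those meeting only one limit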
#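 Read-out basis: % PE-positive cells; Test system: HUVEC primary endothelial cells; Technique: immunofluorescence imaging; Dosing: single-point compound dose.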
# SIRT5 inh: inhibitors of human sirtuin-5 desuccinylase; Q9NXA8; Purified SirT5, succinyl-peptide AMC, trypsin-coupled fluorescence; inhibition, % at 15 µM; 330,000 compounds, 1.1% hits; in the data active means inhibition above about 15%; inconclusive means no clear call, values can overlap the other calls
# Target sequence (Q9NXA8 whole entry, looked up): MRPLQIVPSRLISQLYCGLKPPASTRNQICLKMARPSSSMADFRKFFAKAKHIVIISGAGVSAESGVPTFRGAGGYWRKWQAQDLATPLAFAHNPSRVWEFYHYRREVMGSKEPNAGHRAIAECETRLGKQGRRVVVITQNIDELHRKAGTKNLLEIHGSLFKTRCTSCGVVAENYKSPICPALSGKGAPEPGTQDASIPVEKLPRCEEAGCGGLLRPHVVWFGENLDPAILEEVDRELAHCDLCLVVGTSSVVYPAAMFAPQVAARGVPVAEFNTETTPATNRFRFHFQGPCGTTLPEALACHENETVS
# Ecoli rRNA inh: inhibits bacterial ribosomal RNA function over humanized ribosomes. GFP signal change (wild-type ribosome), % (test concentration not listed). 350,000 compounds, 1.6% hits. E. coli WT GFP vs humanized-ribosome RFP mutants, fluorescence, 24 h; hits give low values; DMSO median 0, no signal -100;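 active means significant combined selectivity score with lowered wild-type GFP, culture density cut under 30%, mutant RFP and density less affected; inactive means any of these conditions unmet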
# MLL AF4-AF9 inh: blocks AF4 peptide binding to human AF9 | inhibition, % at 10 µM | P42568 | 350,000 compounds, 0.47% hits | AlphaScreen, biotin-AF4 peptide binding to FLAG-AF9;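 active means every replicate reaching a set inhibition limit, whatever the replicate mean, cut at about 25% in these data; inconclusive means mean inhibition reaches that limit but some replicates miss it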;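 further: 0% = plate neutral control median and 100% = total signal loss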
# S100A4 MyoIIA: blocks human S100A4 binding to myosin IIA peptide. P26447. S100A4/TAMRA-MyoIIA peptide fluorescence polarization. inhibition, % at 10.7 µM. 360,000 compounds, 0.14% hits;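 active means mean inhibition of at least 70% across replicates, with every replicate also reaching that level; inconclusive means mean inhibition reaches 70% but some replicates fall short; inactive means mean inhibition below 70%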
# Target sequence (P26447 whole entry, looked up): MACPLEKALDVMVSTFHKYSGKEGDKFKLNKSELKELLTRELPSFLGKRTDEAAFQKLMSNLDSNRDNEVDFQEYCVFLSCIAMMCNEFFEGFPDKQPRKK
#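 Test system – S100A4 monomer (human) · Compound – single-point compound testing · Schedule – 5 min incubation before reading · Probe or stimulus – TAMRA-labelled myosin IIA heavy-chain peptide probe, 5 nM · Benchmarks – neutral control DMSO, positive control TFP · Medium – Calcium-containing HEPES buffer, pH 7.2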
# ERAP1 HTS inh: blocks human ERAP1 aminopeptidase activity. Q9NZ08. 340,000 compounds, 0.15% hits. recombinant ERAP1, Leu-AMC fluorescence, 60 min. inhibition, % at 10.7 µM. AID 652197;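 active means mean replicate inhibition of at least 30%, or all replicates individually reaching that 30% level; inactive means mean below 30% and not every replicate reaching it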;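 further: 0% = neutral control wells and 100% = L-leucinethiol positive control wells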
# HepG2 cytotox: cytotoxic compounds in HepG2 cells | HepG2 viability, ATP luminescence, 72 h | 30 tested, under 10 active | activity change, negative = cytotoxicity, unspecified at 26 µM | AID 743480 | shares compounds with Ecoli rRNA inh;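 active means compounds whose fitted half-maximal signal-loss concentration is at most twice their highest valid dose; inconclusive means flat curve with 30 to 70% signal loss, or poor fit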
# AID977621: wild-type E. coli growth inhibition versus H69 humanized strain – H69 mutant RFP, wild-type GFP, cherry-pick, dose response; fluorescence, 24 h; shares compounds with Ecoli rRNA inh; activity change, negative = inhibition at 50 µM; AID 977621; 1,900 tested, under 10 active;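 active means Wild-type ribosome reporter drop at least double the humanized mutant ribosome reporter drop, growth loss under a set limit; inconclusive means no clear call, values can overlap the other calls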;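 further: wild-type GFP and H69 mutant RFP strains grown together 50/50 in each well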
# AID977628: E. coli growth inhibition, wild-type GFP versus h24 humanized RFP strain, dose response, h24 mutant RFP vs wild-type GFP, cherry-pick. AID 977628. shares compounds with Ecoli rRNA inh. 1,900 tested, under 10 active. activity change, negative = inhibition at 50 µM. E. coli WT GFP strain growth, fluorescence, 24 h;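 active means compound lowering the normal-ribosome reporter at least twice as much as the humanized-ribosome reporter, growth loss under a set limit; inconclusive means no clear call, values can overlap the other calls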;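 further: wild-type GFP and h24 humanized RFP strains co-cultured 1 to 1 per well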
# * marks the source's active call; other numbers are inactive results; ? = inconclusive; . = no result given; ! = repeats disagree; [ ] = another dose, or the depositor's remark.
SMILES,E-sel inducer,SIRT5 inh,Ecoli rRNA inh,MLL AF4-AF9 inh,S100A4 MyoIIA,ERAP1 HTS inh,AID977621,AID977628,others
C[C@@H]1CCCCO[C@@H](CN(C)S(=O)(=O)c2ccc(Cl)cc2)[C@@H](C)CN([C@@H](C)CO)C(=O)c2cc(NC(=O)Nc3ccc(F)cc3)ccc2O1,.,7,1,-3,0,-1,.,.,
CC(C)C#Cc1ccc2c(c1)O[C@H](CN(C)S(C)(=O)=O)[C@H](C)CN([C@@H](C)CO)S2(=O)=O,0,1,-3,0,-3,0,.,.,
Oc1ccccc1Oc1ncc(Br)c(Cl)n1,.,-23,-25*,-1,-3,0,.,3.7,
O=C(C1CCC1)N1CC2(C1)[C@H](c1ccccc1)[C@H](CO)N2Cc1cccnc1,0,-1,3,-1,3,6,.,.,
Cc1cccc(NC(=O)c2c(C)nn(-c3ccccc3)c2Cl)c1,4,0,-35*,-3,-4,4,-11,-22,
O=C(CN1CCN(S(=O)(=O)c2ccc(Cl)cc2)CC1)Nc1ccc2c(c1)CCC2,.,3,-21*,0,4,-2,-0.47,?,
NS(=O)(=O)c1ccc(NC(=O)c2cc(Cl)sc2Cl)cc1,.,-3,-25*,-4,-5,-2,-0.14,-6.1,
O=C(C[C@@H]1CC[C@H]2[C@@H](COC[C@H](O)CN2C(=O)Nc2ccc(Cl)cc2)O1)NCc1ccncn1,0,-1,-6,0,-1,-1,.,.,
CCOC(=O)c1c(C)[nH]c(C)c1S(=O)(=O)NCCN1CCN(c2ccccc2F)CC1,.,-3,-16*,8,1,0,-6.3,-16,
CN1N=C2c3ccccc3CCC2C1c1ccc(F)cc1 (centres undefined),0,-4,-16*,0,-3,-5,-9.4,?,
O=C(CCCN1C(=O)/C(=C/c2ccccc2)SC1=S)Nc1ccccc1O,7,-2,1,-1,11,2,.,.,
N#C/C(=C(/O)CSc1ccccn1)c1nc2ccccc2s1,8,1,12,-2,0,2,.,.,
O=C(Nc1cc(F)ccc1F)N1CCCCN2[C@@H](CO)[C@H](c3ccc(-c4ccncc4)cc3)[C@@H]2C1,0,-6,-19*,5,-6,-4,-14,.,
C[C@H]1CN([C@@H](C)CO)C(=O)c2cc(NC(=O)Nc3ccccc3)ccc2O[C@@H]1CN(C)S(C)(=O)=O,2,-1,3,-5,8,1,.,.,
COc1ccc(NC(=O)N(C)C[C@H]2Oc3ccc(NS(=O)(=O)c4ccc(Cl)cc4)cc3C(=O)N([C@H](C)CO)C[C@H]2C)cc1,0,2,-5,-2,-7,1,.,.,
COc1ccc(CC(=O)Oc2ccc(C)cc2C)cc1,0,0,-23*,-2,-9,1,-5.7,-5.9,
O=S(=O)(c1cnc(Cl)c(Cl)c1)N1CCCc2ccccc21,.,0,-25*,-2,4,-6,-10,-7.4,
CCOC(=O)C1=C(C)N(C)C(=S)N(C)C1c1ccc(OC)cc1 (centres undefined),1,.,0,-1,-1,0,.,.,
Cc1c(C(=O)O)sc2nc(CSc3ncc(C(F)(F)F)cc3Cl)[nH]c(=O)c12,.,7,-33*,1,-15,1,.,.,HepG2 cytotox=21
CCOc1ccc2nc(NC(=O)CSc3nc(SC)ns3)sc2c1,.,4,-24*,6,0,1,-8.9,.,
CCCN1[C@@H]2Cn3c(ccc(-c4ccccc4)c3=O)[C@H]1[C@@H](C(=O)NCCc1cn(C)cn1)[C@@H]2CO,0,-2,2,2,-4,1,.,.,
Cc1ccc(-n2c(SCC(N)=O)nnc2-c2cnccn2)cc1,0,0,-25*,-18,-1,-1,-2.2,?,
Cc1cc(-c2ccccc2)n2ncc(-c3ccccc3)c2n1,.,9,26,-5,-2,0,.,.,
CC(=O)Nc1ccc(NS(=O)(=O)c2cc([N+](=O)[O-])ccc2C)cc1,1,-4,8,-2,-3,3,.,.,
CC(C)NC(=O)N(C)C[C@H]1Oc2cc(C#CC3CC3)ccc2S(=O)(=O)N([C@H](C)CO)C[C@H]1C,0,-1,-1,-2,-2,-5,.,.,
SMILES,E-sel inducer,SIRT5 inh,Ecoli rRNA inh,MLL AF4-AF9 inh,S100A4 MyoIIA,ERAP1 HTS inh,AID977621,AID977628,others
CN(C)CCCn1c(=O)n(Cc2ccco2)c(=O)c2c3c(sc21)CCCCC3,0,-3,-26*,.,-8,4,-20,?,
Cc1ccccc1S(=O)(=O)N1CCCCN2[C@H](CO)[C@H](c3ccc(-c4cncnc4)cc3)[C@@H]2C1,0,-4,-7,-4,0,1,.,.,
O=C(CCCn1c(=S)[nH]c2ccsc2c1=O)Nc1ccc2c(c1)OCCO2,0,2,-21*,0,-1,-2,-11,.,
CC(=O)Nc1cccc2c1O[C@@H](CN(C)C)[C@H](C)CN(C)C2=O,.,.,1,.,.,.,.,.,
COc1ccccc1/C=N/NC(=O)c1cc2c(ccc3ccccc32)o1,2,2,-34,0,-10,-2,.,.,
O=C(C1CCCC1)N1CC2(C1)[C@@H](c1ccccc1)[C@@H](CO)N2CCC(F)(F)F,0,-3,0,0,7,-1,.,.,
CO[C@H]1CN(C)C(=O)c2ccc(NC(C)=O)cc2OC[C@@H](C)N(Cc2cncnc2)C[C@@H]1C,0,1,1,3,-1,-1,.,.,
Cc1ccc(C(=O)Nc2ccc3ncccc3c2)cc1,0,0,-16*,3,-5,1,.,-12,
O=C(C[C@@H]1C[C@@H]2c3cc(NC(=O)Nc4ccc(F)cc4)ccc3O[C@@H]2[C@H](CO)O1)NC1CCCCC1,2,-8,-3,.,.,.,.,.,
COc1ccc(N(C)S(=O)(=O)c2cccc(C(=O)NC3CCCCC3C)c2)cc1 (centres undefined),.,3,-27*,0,-2,5,-6.9,.,
CCOc1cc(CNc2ccc(Br)cc2)cc(Br)c1OCC(=O)NC(C)(C)C,.,-4,1,-5,?,-2,.,.,
O=C(Nc1ccccc1Cl)N1C[C@H]2[C@@H](c3ccccc31)[C@@H](CO)N2Cc1ccccc1,-1,3,-38*,0,9,3,.,?,
COCCNC(=O)[C@@H]1[C@@H](CO)[C@@H]2Cn3c(ccc(-c4ccccc4F)c3=O)[C@@H]2N1C(=O)C1CCC1,0,-17,-3,-3,-27,2,.,.,

# Assay outcomes (PubChem BioAssay)
